Values after ≈ are worked out from the molar mass of the structure shown.
Key:
Format in all cases: functional
[1] = tested on: Clostridioides difficile; assay: Antimicrobial activity against Clostridium difficile isolate 38 by agar dilution method
Procedure, shortened: (§1)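 CLSI reference agar dilution method for anaerobes, with endpoints read per guideline M11-A7. Rifaximin was dissolved in methanol, diluted in 0.1 M phosphate buffer (pH 7.4) with 0.45% SDS, and tested at 0.0009–256 μg/ml. Rifampin was dissolved in methanol, diluted in water, and tested at 0.00001–256 μg/ml. C. difficile ATCC […] served as control. Isolates were typed by HindIII REA.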

[2] = tested on: Clostridioides difficile; assay: Antimicrobial activity against Clostridium difficile isolate 44 by agar dilution method; procedure, shortened: as §1
[3] = tested on: Clostridioides difficile; assay: Antimicrobial activity against Clostridium difficile isolate 45 by agar dilution method; procedure, shortened: as §1
[4] = tested on: Clostridioides difficile; assay: Antimicrobial activity against rifaximin-resistant Clostridium difficile isolate 50 expressing RpoB R505K mutant by agar dilution method
Procedure, shortened: (§2)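 MICs were found by the CLSI reference agar dilution method for anaerobes, with endpoints read per M11-A7 and C. difficile […] as control. Rifaximin was dissolved in methanol, diluted in 0.1 M phosphate buffer pH 7.4 with 0.45% SDS, and tested at 0.0009–256 μg/ml. Rifampin was dissolved in methanol, diluted in water, and tested at 0.00001–256 μg/ml.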

[5] = tested on: Clostridioides difficile; assay: Antimicrobial activity against Clostridium difficile isolate 51 by agar dilution method; procedure, shortened: as §1
[6] = tested on: Clostridioides difficile; assay: Antimicrobial activity against Clostridium difficile isolate 57 by agar dilution method; procedure, shortened: as §1
[7] = tested on: Clostridioides difficile; assay: Antimicrobial activity against Clostridium difficile isolate 61 by agar dilution method; procedure, shortened: as §1
[8] = tested on: Clostridioides difficile; assay: Antimicrobial activity against Clostridium difficile isolate 62 by agar dilution method
Procedure, shortened: (§3)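 CLSI reference agar dilution for anaerobes, with endpoints read per guideline M11-A7. Rifaximin was dissolved in methanol, diluted in 0.1 M phosphate buffer pH 7.4 with 0.45% SDS, and tested at 0.0009–256 μg/ml. Rifampin was dissolved in methanol, diluted in water, and tested at 0.00001–256 μg/ml. Control strain: C. difficile ATCC […]. Isolates were typed by HindIII REA.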

[9] = tested on: Clostridioides difficile; assay: Antimicrobial activity against rifaximin-resistant Clostridium difficile isolate 68 expressing RpoB H502Y mutant by agar dilution method; procedure, shortened: as §2
[10] = tested on: Clostridioides difficile; assay: Antimicrobial activity against Clostridium difficile isolate 73 by agar dilution method; procedure, shortened: as §3
[11] = tested on: Clostridioides difficile; assay: Antimicrobial activity against Clostridium difficile isolate 76 by agar dilution method; procedure, shortened: as §3
[12] = tested on: Clostridioides difficile; assay: Antimicrobial activity against Clostridium difficile isolate 2 by Etest
Procedure, shortened: (§4)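 Rifampin MIC by Etest strip on brucella blood agar, run per the strip maker's instructions. Isolates were HindIII REA-typed clinical C. difficile.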

[13] = tested on: Clostridioides difficile; assay: Antimicrobial activity against Clostridium difficile isolate 5 by Etest
Procedure, shortened: (§5)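 Rifampin Etest strips were run on brucella blood agar following the manufacturer's instructions to give an MIC. Clinical isolates were typed by HindIII REA.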

[14] = tested on: Clostridioides difficile; assay: Antimicrobial activity against Clostridium difficile isolate 6 by Etest; procedure, shortened: as §5
[15] = tested on: Clostridioides difficile; assay: Antimicrobial activity against Clostridium difficile isolate 8 by Etest
Procedure, shortened: (§6)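 Rifampin MIC by Etest on brucella blood agar, run per the strip manufacturer's instructions, against clinical isolates typed by HindIII REA.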

[16] = tested on: Clostridioides difficile; assay: Antimicrobial activity against Clostridium difficile isolate 11 by Etest; procedure, shortened: as §4
[17] = tested on: Clostridioides difficile; assay: Antimicrobial activity against Clostridium difficile isolate 13 by Etest; procedure, shortened: as §4
[18] = tested on: Clostridioides difficile; assay: Antimicrobial activity against rifaximin-resistant Clostridium difficile isolate 17 expressing RpoB H502N and I548M mutants by Etest
Procedure, shortened: (§7)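 Rifampin Etest on clinical C. difficile isolates typed by HindIII REA, run per the strip manufacturer's instructions on brucella blood agar, with the MIC read from the strip.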

[19] = tested on: Clostridioides difficile; assay: Antimicrobial activity against rifaximin-resistant Clostridium difficile isolate 18 expressing RpoB R505K mutant by Etest; procedure, shortened: as §7
[20] = tested on: Clostridioides difficile; assay: Antimicrobial activity against Clostridium difficile isolate 20 by Etest; procedure, shortened: as §4
[21] = tested on: Clostridioides difficile; assay: Antimicrobial activity against rifaximin-resistant Clostridium difficile isolate 24 expressing RpoB H502N and R505K mutants by Etest; procedure, shortened: as §7
[22] = tested on: Clostridioides difficile; assay: Antimicrobial activity against rifaximin-resistant Clostridium difficile isolate 26 expressing RpoB R505K mutant by Etest; procedure, shortened: as §7
[23] = tested on: Clostridioides difficile; assay: Antimicrobial activity against Clostridium difficile isolate 34 by Etest; procedure, shortened: as §4
[24] = tested on: Clostridioides difficile; assay: Antimicrobial activity against Clostridium difficile isolate 38 by Etest; procedure, shortened: as §4
[25] = tested on: Clostridioides difficile; assay: Antimicrobial activity against Clostridium difficile isolate 42 by Etest; procedure, shortened: as §5
[26] = tested on: Clostridioides difficile; assay: Antimicrobial activity against Clostridium difficile isolate 43 by Etest; procedure, shortened: as §5
[27] = tested on: Clostridioides difficile; assay: Antimicrobial activity against Clostridium difficile isolate 44 by Etest; procedure, shortened: as §5
[28] = tested on: Clostridioides difficile; assay: Antimicrobial activity against Clostridium difficile isolate 45 by Etest; procedure, shortened: as §5
[29] = tested on: Clostridioides difficile; assay: Antimicrobial activity against Clostridium difficile isolate 47 by Etest; procedure, shortened: as §5
[30] = tested on: Clostridioides difficile; assay: Antimicrobial activity against Clostridium difficile isolate 49 by Etest; procedure, shortened: as §5
[31] = tested on: Clostridioides difficile; assay: Antimicrobial activity against Clostridium difficile isolate 52 by Etest; procedure, shortened: as §5
[32] = tested on: Clostridioides difficile; assay: Antimicrobial activity against Clostridium difficile isolate 53 by Etest; procedure, shortened: as §5
[33] = tested on: Clostridioides difficile; assay: Antimicrobial activity against Clostridium difficile isolate 56 by Etest; procedure, shortened: as §5
[34] = tested on: Clostridioides difficile; assay: Antimicrobial activity against rifaximin-resistant Clostridium difficile isolate 67 expressing RpoB H502N and R505K mutants by Etest; procedure, shortened: as §7
[35] = tested on: Clostridioides difficile; assay: Antimicrobial activity against Clostridium difficile isolate 71 by Etest; procedure, shortened: as §6
[36] = tested on: Clostridioides difficile; assay: Antimicrobial activity against Clostridium difficile isolate 77 by Etest; procedure, shortened: as §6
[37] = tested on: Clostridioides difficile; assay: Antimicrobial activity against Clostridium difficile isolate 2 by agar dilution method
Procedure, shortened: (§8)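 MIC by CLSI reference agar dilution for anaerobes, with endpoints read per M11-A7 and C. difficile […] as control. Rifaximin was dissolved in methanol, diluted in 0.1 M phosphate buffer pH 7.4 plus 0.45% SDS, and tested at 0.0009–256 μg/ml. Rifampin was dissolved in methanol, diluted in water, and tested at 0.00001–256 μg/ml.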

[38] = tested on: Clostridioides difficile; assay: Antimicrobial activity against Clostridium difficile isolate 7 by agar dilution method; procedure, shortened: as §3
[39] = tested on: Clostridioides difficile; assay: Antimicrobial activity against Clostridium difficile isolate 10 by agar dilution method; procedure, shortened: as §8
[40] = tested on: Clostridioides difficile; assay: Antimicrobial activity against rifaximin-resistant Clostridium difficile isolate 12 expressing RpoB H502N and R505K mutants by agar dilution method; procedure, shortened: as §2
[41] = tested on: Clostridioides difficile; assay: Antimicrobial activity against Clostridium difficile isolate 14 by agar dilution method; procedure, shortened: as §8
[42] = tested on: Clostridioides difficile; assay: Antimicrobial activity against Clostridium difficile isolate 15 by agar dilution method; procedure, shortened: as §8
[43] = tested on: Clostridioides difficile; assay: Antimicrobial activity against Clostridium difficile isolate 19 by agar dilution method; procedure, shortened: as §8
[44] = tested on: Clostridioides difficile; assay: Antimicrobial activity against Clostridium difficile isolate 25 by agar dilution method; procedure, shortened: as §8
[45] = tested on: Clostridioides difficile; assay: Antimicrobial activity against rifaximin-resistant Clostridium difficile isolate 26 expressing RpoB R505K mutant by agar dilution method; procedure, shortened: as §2
[46] = tested on: Clostridioides difficile; assay: Antimicrobial activity against Clostridium difficile isolate 28 by agar dilution method; procedure, shortened: as §8
[47] = tested on: Clostridioides difficile; assay: Antimicrobial activity against Clostridium difficile isolate 30 by agar dilution method; procedure, shortened: as §8
[48] = tested on: Clostridioides difficile; assay: Antimicrobial activity against Clostridium difficile isolate 33 by agar dilution method; procedure, shortened: as §8
[49] = tested on: Clostridioides difficile; assay: Antimicrobial activity against Clostridium difficile isolate 34 by agar dilution method; procedure, shortened: as §8
[50] = tested on: Clostridioides difficile; assay: Antimicrobial activity against Clostridium difficile isolate 35 by agar dilution method; procedure, shortened: as §8

Compound: CO[C@H]1/C=C/O[C@@]2(C)Oc3c(C)c(O)c4c(O)c(c(/C=N/N5CCN(C)CC5)c(O)c4c3C2=O)NC(=O)/C(C)=C\C=C\[C@H](C)[C@H](O)[C@@H](C)[C@@H](O)[C@@H](C)[C@H](OC(C)=O)[C@@H]1C [RIFAMPIN]
- MIC [1]: 0.4 ng/mL (≈ 0.486 nM)
- MIC [2]: 0.9 ng/mL (≈ 1.09 nM)
- MIC [3]: 0.9 ng/mL (≈ 1.09 nM)
- MIC [4]: 128000 ng/mL (≈ 156000 nM)
- MIC [5]: 0.9 ng/mL (≈ 1.09 nM)
- MIC [6]: 0.9 ng/mL (≈ 1.09 nM)
- MIC [7]: 0.9 ng/mL (≈ 1.09 nM)
- MIC [8]: 0.9 ng/mL (≈ 1.09 nM)
- MIC [9]: > 256000 ng/mL
- MIC [10]: 0.06 ng/mL (≈ 0.0729 nM)
- MIC [11]: 0.06 ng/mL (≈ 0.0729 nM)
- MIC [12]: < 2 ng/mL
- MIC [13]: < 2 ng/mL
- MIC [14]: < 2 ng/mL
- MIC [15]: < 2 ng/mL
- MIC [16]: < 2 ng/mL
- MIC [17]: < 2 ng/mL
- MIC [18]: > 32000 ng/mL
- MIC [19]: > 32000 ng/mL
- MIC [20]: < 2 ng/mL
- MIC [21]: > 32000 ng/mL
- MIC [22]: > 32000 ng/mL
- MIC [23]: 4 ng/mL (≈ 4.86 nM)
- MIC [24]: < 2 ng/mL
- MIC [25]: < 2 ng/mL
- MIC [26]: < 2 ng/mL
- MIC [27]: < 2 ng/mL
- MIC [28]: < 2 ng/mL
- MIC [29]: < 2 ng/mL
- MIC [30]: < 2 ng/mL
- MIC [31]: < 2 ng/mL
- MIC [32]: < 2 ng/mL
- MIC [33]: < 2 ng/mL
- MIC [34]: > 32000 ng/mL
- MIC [35]: < 2 ng/mL
- MIC [36]: < 2 ng/mL
- MIC [37]: 0.06 ng/mL (≈ 0.0729 nM)
- MIC [38]: 0.06 ng/mL (≈ 0.0729 nM)
- MIC [39]: 0.06 ng/mL (≈ 0.0729 nM)
- MIC [40]: > 256000 ng/mL
- MIC [41]: 0.9 ng/mL (≈ 1.09 nM)
- MIC [42]: 0.9 ng/mL (≈ 1.09 nM)
- MIC [43]: 0.9 ng/mL (≈ 1.09 nM)
- MIC [44]: 0.9 ng/mL (≈ 1.09 nM)
- MIC [45]: 128000 ng/mL (≈ 156000 nM)
- MIC [46]: 0.9 ng/mL (≈ 1.09 nM)
- MIC [47]: 0.9 ng/mL (≈ 1.09 nM)
- MIC [48]: 0.9 ng/mL (≈ 1.09 nM)
- MIC [49]: 0.9 ng/mL (≈ 1.09 nM)
- MIC [50]: 0.9 ng/mL (≈ 1.09 nM)

From ChEMBL document CHEMBL1275484, “Rifampin and rifaximin resistance in clinical isolates of Clostridium difficile” (Antimicrob Agents Chemother, 2008)
